Experimental data gathered from unrelated publications.
Lines come from different studies, so protocols differ.
Cell line: K562
Read-out: cell growth or viability

SMILES	test	conditions	IC50
O=C(NO)c1ccc(Cn2cnc3c(Nc4cccc([N+](=O)[O-])c4)ncnc32)cc1	MTT	72 h	10.4 µM
CC(C)[C@@H]1NC(=O)[C@H](Cc2c[nH]cn2)NC1=O	MTT	–	> 15 µM
FC(F)(F)c1ccc(-c2cc(CNc3cccc4cccnc34)on2)cc1	MTS	72 h	> 100 µM
O=C(NO)c1ccc(Cn2cnc3c(Nc4ccc(Br)cc4F)ncnc32)cc1	MTT	72 h	5.18 µM
c1ccc(-c2cc(CNc3cccc4cccnc34)on2)cc1	MTS	72 h	> 100 µM
COc1cccc2c1C(=O)c1c(O)c3c(c(O)c1C2=O)C[C@@](O)(C(=O)CO)C[C@@H]3O[C@H]1C[C@H](N)[C@H](O)[C@H](C)O1	–	96 h	0.13 µM
COc1ccc(Nc2ncnc3c2ncn3Cc2ccc(C(=O)Nc3ccccc3N)cc2)cc1	MTT	72 h	> 50 µM
CC(C)[C@@H]1NC(=O)/C(=C/c2cnc[nH]2)NC1=O	MTT	–	> 15 µM
O=c1cc(OCc2cc(-c3ccc(Cl)cc3Cl)no2)c2ccccc2o1	MTS	72 h	> 100 µM
CN1CCC(NC2CCc3[nH]c4c(C(N)=O)ccc(-c5ccccc5Cl)c4c3C2)CC1 (stereo not shown)	–	–	0.0214 µM
